ChEMBL document CHEMBL3593245 (J Med Chem, 2015)
Converted amounts (≈) assume the structure as drawn.

How the values were obtained:
[1] = target: T1, Rap guanine nucleotide exchange factor 4 (Mus musculus, UniProt Q9EQZ6); test: Displacement of 8-NBD-cAMP from mouse recombinant EPAC2 by fluorescence assay
T1 sequence (Q9EQZ6 whole entry): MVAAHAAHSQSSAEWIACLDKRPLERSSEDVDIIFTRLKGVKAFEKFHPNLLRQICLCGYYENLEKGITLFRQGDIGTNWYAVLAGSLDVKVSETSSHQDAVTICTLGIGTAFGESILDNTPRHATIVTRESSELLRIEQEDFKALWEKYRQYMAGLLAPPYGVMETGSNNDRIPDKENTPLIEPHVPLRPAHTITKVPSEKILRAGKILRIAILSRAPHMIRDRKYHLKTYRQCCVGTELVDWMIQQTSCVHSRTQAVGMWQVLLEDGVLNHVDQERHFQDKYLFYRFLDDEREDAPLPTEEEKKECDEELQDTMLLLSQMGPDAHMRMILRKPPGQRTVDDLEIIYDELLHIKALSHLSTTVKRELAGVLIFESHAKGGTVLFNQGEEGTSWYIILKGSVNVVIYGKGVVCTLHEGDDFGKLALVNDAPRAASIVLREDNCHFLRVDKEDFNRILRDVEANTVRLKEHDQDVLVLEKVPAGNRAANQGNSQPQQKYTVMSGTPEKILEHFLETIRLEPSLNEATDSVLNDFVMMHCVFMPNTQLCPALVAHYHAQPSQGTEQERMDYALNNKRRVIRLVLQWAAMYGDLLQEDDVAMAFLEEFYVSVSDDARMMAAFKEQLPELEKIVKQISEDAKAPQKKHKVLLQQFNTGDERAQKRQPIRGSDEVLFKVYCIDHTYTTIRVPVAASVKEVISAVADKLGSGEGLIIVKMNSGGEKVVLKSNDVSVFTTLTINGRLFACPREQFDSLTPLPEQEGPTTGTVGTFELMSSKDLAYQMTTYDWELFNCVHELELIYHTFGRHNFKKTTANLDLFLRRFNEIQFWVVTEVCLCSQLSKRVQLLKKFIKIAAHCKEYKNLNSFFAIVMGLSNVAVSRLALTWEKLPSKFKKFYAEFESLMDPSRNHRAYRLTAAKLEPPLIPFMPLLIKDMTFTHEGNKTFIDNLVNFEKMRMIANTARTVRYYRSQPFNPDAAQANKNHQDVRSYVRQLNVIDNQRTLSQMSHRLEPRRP

[2] = target: T2, Rap guanine nucleotide exchange factor 3 (Homo sapiens, UniProt O95398); test: Antagonist activity at human recombinant EPAC1 assessed as inhibition of Rap1b-bGDP exchange activity
T2 sequence (O95398 whole entry): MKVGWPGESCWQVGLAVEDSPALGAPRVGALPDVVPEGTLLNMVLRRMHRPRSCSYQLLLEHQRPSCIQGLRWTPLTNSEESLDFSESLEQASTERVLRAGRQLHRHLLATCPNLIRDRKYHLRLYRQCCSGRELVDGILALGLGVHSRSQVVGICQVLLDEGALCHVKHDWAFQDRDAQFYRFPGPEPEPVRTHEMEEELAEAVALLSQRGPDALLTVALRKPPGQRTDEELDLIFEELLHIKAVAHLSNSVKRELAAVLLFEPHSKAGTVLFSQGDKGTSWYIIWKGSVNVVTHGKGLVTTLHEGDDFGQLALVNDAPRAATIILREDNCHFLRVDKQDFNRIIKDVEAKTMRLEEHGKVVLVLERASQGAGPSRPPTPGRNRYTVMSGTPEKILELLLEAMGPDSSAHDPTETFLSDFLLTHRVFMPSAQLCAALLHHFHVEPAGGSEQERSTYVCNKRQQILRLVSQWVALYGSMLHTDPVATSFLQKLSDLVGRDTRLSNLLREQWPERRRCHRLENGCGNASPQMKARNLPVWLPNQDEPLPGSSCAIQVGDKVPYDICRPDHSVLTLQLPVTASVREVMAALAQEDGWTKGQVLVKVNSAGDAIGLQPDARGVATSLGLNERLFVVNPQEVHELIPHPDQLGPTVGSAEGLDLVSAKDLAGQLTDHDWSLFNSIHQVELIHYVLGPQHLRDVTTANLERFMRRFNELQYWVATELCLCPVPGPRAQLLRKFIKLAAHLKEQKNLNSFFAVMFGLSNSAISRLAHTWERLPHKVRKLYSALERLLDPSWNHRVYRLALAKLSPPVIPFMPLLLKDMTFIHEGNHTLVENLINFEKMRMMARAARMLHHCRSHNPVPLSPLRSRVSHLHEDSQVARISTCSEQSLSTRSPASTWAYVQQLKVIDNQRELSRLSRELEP

[3] = […] solubility of the compound in water after 24 hrs by HPLC analysis; type: physicochemical; settings: for solubility: buffer, 24 h
[4] = […] solubility of the compound in ethanol after 24 hrs by HPLC analysis; type: physicochemical
Outline: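 10–15 mg of solid added to 0.1–0.6 mL ethanol, shaken 24 h at 25 °C, then centrifuged and filtered. Supernatant (5 μL) injected on C18 reverse-phase HPLC with UV detection at 270 and 254 nm. Quantified by one-point calibration against standards of known concentration.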

[5] = target: T3, Rap guanine nucleotide exchange factor 4 (Mus musculus) (UniProt Q9EQZ6); test: Ratio of cAMP IC50 to compound IC50 for displacement of 8-NBD-cAMP from mouse recombinant EPAC2 by fluorescence assay
T3 sequence (whole entry): T1 sequence (Q9EQZ6 whole entry)

[6] = target: T2, Rap guanine nucleotide exchange factor 3; test: Antagonist activity at EPAC1 (unknown origin) assessed as cAMP-induced guanine nucleotide exchange factor activity

| IC50 [1] | SMILES | IC50 ([1]; read-out: IC50) [µM] | IC50 [2] [µM] | Ratio IC50 [5] | other results |
| --- | --- | --- | --- | --- | --- |
| Not Active | Cc1cc(C(=O)/C(C#N)=N/Nc2cccc(Cl)c2)no1 | – | – | – | – |
| Not Active | CC(=O)c1cccc(N/N=C(\C#N)C(=O)c2cc(C(C)(C)C)on2)c1 | – | – | – | – |
| – | CCOC(=O)c1cccc(N/N=C(\C#N)C(=O)c2cc(C(C)(C)C)on2)c1 | 71.4 | – | – | – |
| – | N#C/C(=N\Nc1cccc(Cl)c1)C(=O)c1cc(C2CC2)on1 | 60 | – | – | – |
| Not Active | CC(C)(C)c1cc(C(=O)N/N=C/c2cccc(Cl)c2)no1 | – | – | – | – |
| Not Active | CC(C)(C)c1cc(NC(=O)/C(C#N)=N/Nc2cccc(Cl)c2)no1 | – | – | – | – |
| – | CC(C)(C)c1cc(C(=O)/C(C#N)=N/Nc2cc(F)c(F)c(F)c2)no1 | – | 8.9 | – | solubility [3]: 0.216 mM (≈ 75.7 µg/mL); solubility at 24 h [4]: 81.6 mM (≈ 28600 µg/mL) |
| Not Active | CC(C)(C)c1cc(-c2n[nH]c(N)c2/N=N/c2cccc(Cl)c2)no1 | – | – | – | – |
| – | CC(C)(C)c1cc(C(=O)/C(C#N)=N/Nc2cccc(C#N)c2)no1 | 67.8 | – | – | – |
| Not Active | COc1cccc(N/N=C(\C#N)C(=O)c2cc(C(C)(C)C)on2)c1 | – | – | – | – |
| – | CC(C)(C)c1cc(C(=O)/C(C#N)=N/Nc2cc(Cl)cc(C(F)(F)F)c2)no1 | 1.6 | 5.7 | – | solubility at 24 h [4]: 36.6 mM (≈ 14600 µg/mL) |
| – | N#C/C(=N\Nc1cccc(Cl)c1)C(=O)c1cc(C2CCCCC2)on1 | 11.3 | – | 2.8 | – |
| – | N#C/C(=N\Nc1cc(Cl)c(Cl)c(Cl)c1)C(=O)c1cc(C2CC2)on1 | – | 4.1 | – | – |
| – | CC(C)(C)c1cc(C(=O)/C(C#N)=N/Nc2cccc([N+](=O)[O-])c2)no1 | 31.3 | – | 1 | – |
| – | CC(C)(C)c1cc(C(=O)/C(C#N)=N/Nc2cc(F)cc(Cl)c2)no1 | 2.5 | 11.6 | 12.8 | – |
| Not Active | CC(C)(C)c1cc(C(=O)Nc2cccc(Cl)c2)no1 | – | – | – | – |
| – | CC(C)(C)c1cc(C(=O)/C(C#N)=N/Nc2cc(C(F)(F)F)cc(C(F)(F)F)c2)no1 | 6.4 | 5.7 | – | solubility [3]: 0.968 mM (≈ 418 µg/mL); solubility at 24 h [4]: > 347 mM |
| – | CC(C)(C)c1cc(C(=O)/C(C#N)=N/Nc2cc(Cl)cc(Cl)c2)no1 | – | – | 16.8 | – |
| – | CC(C)(C)c1cc(C(=O)/C(C#N)=N/Nc2ccc(C(F)(F)F)c(Cl)c2)no1 | – | 4.3 | – | – |

| IC50 [1] | SMILES | IC50 ([1]; read-out: IC50) [µM] | IC50 [2] [µM] | Ratio IC50 [5] | other results |
| --- | --- | --- | --- | --- | --- |
| Not Active | CC(C)(C)c1cc(C(=O)/C(C#N)=N/Nc2cccc(CO)c2)no1 | – | – | – | – |
| Not Active | Cc1cc(NC(=O)/C(C#N)=N/Nc2cccc(Cl)c2)no1 | – | – | – | – |
| – | CC(C)(C)c1cc(C(=O)/C(C#N)=N/Nc2ccccc2Cl)no1 | – | – | 1.1 | – |
| – | CC(C)(C)c1cc(C(=O)/C(C#N)=N/Nc2cc(Cl)c(Cl)c(Cl)c2)no1 | 0.9 | 2.4 | – | solubility [3]: 0.0318 mM (≈ 12.7 µg/mL); solubility at 24 h [4]: 10.9 mM (≈ 4360 µg/mL) |
| – | CC(C)(C)c1cc(C(=O)/C(C#N)=N/Nc2ccc(F)c(Cl)c2)no1 | 2.7 | 7.8 | 11.9 | solubility [3]: 0.2368 mM (≈ 82.6 µg/mL); solubility at 24 h [4]: 23.5 mM (≈ 8200 µg/mL) |
| – | CC(C)(C)c1cc(C(=O)/C(C#N)=N/Nc2cc(F)cc(F)c2)no1 | 5.3 | – | 6 | – |
| – | CC(C)(C)c1cc(C(=O)/C(C#N)=N/Nc2ccccc2)no1 | – | – | 0.5 | – |
| Not Active | CC(C)(C)c1cc(NC(=O)c2cccc(Cl)c2)no1 | – | – | – | – |
| – | CC(C)(C)c1cc(C(=O)/C(C#N)=N/Nc2cccc(Cl)c2Cl)no1 | – | – | 0.9 | – |
| – | CC(C)(C)c1cc(C(=O)/C(C#N)=N/Nc2cccc(Cl)c2)no1 | – | 10.8 | – | IC50 [6]: 10.8 µM; solubility at 24 h ([3]; water): 0.018 mM (≈ 5.95 µg/mL); solubility at 24 h [4]: 45.3 mM (≈ 15000 µg/mL) |
| – | CC(C)(C)c1cc(C(=O)/C(C#N)=N/Nc2ccc(Cl)c(Cl)c2)no1 | – | – | 10.7 | – |
| Not Active | CC(C)(C)c1cc(NC(=O)Nc2cccc(Cl)c2)no1 | – | – | – | – |
| – | CC(C)(C)c1cc(C(=O)/C(C#N)=N/Nc2ccc(Cl)c(C(F)(F)F)c2)no1 | – | 9.7 | – | – |
| – | CC(C)(C)c1cc(C(=O)/C(C#N)=N/Nc2ccc(Cl)c(F)c2)no1 | 4.3 | – | 7.4 | – |
| – | CC(C)(C)c1cc(C(=O)/C(C#N)=N/Nc2ccc(Cl)cc2)no1 | – | – | 1.2 | – |
| – | N#C/C(=N\Nc1cc(Cl)cc(Cl)c1)C(=O)c1cc(C2CCCCC2)on1 | – | 2.6 | – | – |
| – | N#C/C(=N\Nc1cc(Cl)c(Cl)c(Cl)c1)C(=O)c1cc(C2CCCCC2)on1 | – | 4 | – | solubility [3]: 0.0237 mM (≈ 10.1 µg/mL); solubility at 24 h [4]: 8.5 mM (≈ 3620 µg/mL) |
| Not Active | N#C/C(=N\Nc1cc(Cl)c(Cl)c(Cl)c1)C(=O)c1cc(-c2ccccc2)on1 | – | – | – | – |
| – | CC(C)(C)c1cc(C(=O)/C(C#N)=N/Nc2cc(Cl)ccc2Cl)no1 | – | – | 4.4 | – |

| SMILES | IC50 [1] | IC50 ([1]; read-out: IC50) [µM] | IC50 [2] [µM] | Ratio IC50 [5] | other results |
| --- | --- | --- | --- | --- | --- |
| N#C/C(=N\Nc1cccc(Cl)c1)C(=O)c1cc(-c2ccccc2)on1 | Not Active | – | – | – | – |
